Reference: ChEMBL document CHEMBL1137696, “Preparation and in vitro evaluation of benzylsulfanyl benzoxazole derivatives as potential antituberculosis agents” (2009)
Values after ≈ are worked out from the molar mass of the structure shown.

Tests used:
Format in all cases: functional
Mycobacterium avium [1] = test: Antimycobacterial activity against Mycobacterium avium CNCTC My 330/88 after 14 days by micromethod; settings: CNCTC My 330/88, 336 h
Procedure, shortened: (§1)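 MIC by micromethod in Šula semisynthetic medium. Compounds added as DMSO solutions at 1000, 500, 250, 125, 62, 32, 16, 8, 4 and 2 µmol/L. Incubated at 37 °C and read at 14 and 21 days. MIC taken as the lowest concentration that inhibited mycobacterial growth, expressed in µmol/L. INH run as standard. Strains from CNCTC.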

[2] = tested on: Mycobacterium tuberculosis; test: Antimycobacterial activity against Mycobacterium tuberculosis CNCTC My 331/88 after 14 days by micromethod; settings: CNCTC My 331/88, 336 h; procedure, shortened: as §1
Mycobacterium kansasii [3] = test: Antimycobacterial activity against Mycobacterium kansasii CNCTC My 235/80 after 14 days by micromethod; settings: CNCTC My 235/80, 336 h
Procedure, shortened: (§2)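 Micromethod MIC in Šula semisynthetic medium, with compounds added as DMSO solutions at 1000, 500, 250, 125, 62, 32, 16, 8, 4 and 2 µmol/L. Cultures were incubated at 37 °C, and M. kansasii was read at 7, 14 and 21 days. MIC is the lowest concentration at which mycobacterial growth was inhibited. INH served as standard. Strain 6509/96 was a clinical isolate.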

Mycobacterium kansasii [4] = test: Antimycobacterial activity against Mycobacterium kansasii 6509/96 after 21 days by micromethod; settings: 6509/96, 504 h; procedure, shortened: as §2
Mycobacterium kansasii [5] = test: Antimycobacterial activity against Mycobacterium kansasii 6509/96 after 14 days by micromethod; settings: 6509/96, 336 h; procedure, shortened: as §2
[6] = tested on: Mycobacterium tuberculosis; test: Antimycobacterial activity against Mycobacterium tuberculosis CNCTC My 331/88 after 21 days by micromethod; settings: CNCTC My 331/88, 504 h; procedure, shortened: as §1
Mycobacterium kansasii [7] = test: Antimycobacterial activity against Mycobacterium kansasii CNCTC My 235/80 after 7 days by micromethod; settings: CNCTC My 235/80, 168 h; procedure, shortened: as §2
Mycobacterium kansasii [8] = test: Antimycobacterial activity against Mycobacterium kansasii CNCTC My 235/80 after 21 days by micromethod; settings: CNCTC My 235/80, 504 h; procedure, shortened: as §2
Mycobacterium kansasii [9] = test: Antimycobacterial activity against Mycobacterium kansasii 6509/96 after 7 days by micromethod; settings: 6509/96, 168 h; procedure, shortened: as §2
Mycobacterium avium [10] = test: Antimycobacterial activity against Mycobacterium avium CNCTC My 330/88 after 21 days by micromethod; settings: CNCTC My 330/88, 504 h; procedure, shortened: as §1
K562 = test: Growth inhibition of human K562 cells
Procedure, shortened: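 K-562 suspension cultures in microplates were exposed to 10 concentrations of compound. Each well was diluted 1:50 in CASYTON and counted with a CASY 1 electronic cell analyzer (150 µm aperture), using the mean of three successive 0.4 mL counts. GI50 is the point where the concentration-response curve of cell counts/mL relative to control crosses the 50% line.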

HeLa = test: Cytotoxicity against human HeLa cells
Procedure, shortened: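 Adherent HeLa monolayers were incubated with 10 concentrations of compound, then glutaraldehyde-fixed and stained with 0.05% methylene blue for 15 min. After gentle washing, the stain was eluted with 0.33 N HCl and absorbance read at 630 nm. CC50 is the concentration causing 50% cytotoxic (lytic) effect.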

L929 = test: Growth inhibition of mouse L929 cells
Procedure, shortened: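 Antiproliferative assay on adherent L-929 monolayers exposed to 10 concentrations of compound. Cells were fixed with glutaraldehyde, stained with 0.05% methylene blue for 15 min, washed, and the dye eluted with 0.33 N HCl. OD was read at 630 nm, and GI50 is the concentration giving 50% growth inhibition.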

SMILES | MIC (Mycobacterium avium [1]) | MIC [2] | MIC (Mycobacterium kansasii [3]) | MIC (Mycobacterium kansasii [4]) | MIC (Mycobacterium kansasii [5]) | MIC [6] | MIC (Mycobacterium kansasii [7]) | MIC (Mycobacterium kansasii [8]) | MIC (Mycobacterium kansasii [9]) | MIC (Mycobacterium avium [10]) | GI50 (K562) | CC50 (HeLa) | GI50 (L929)
Brc1cccc(CSc2nc3ccccc3o2)c1 | 32 µM (≈ 10.2 µg/mL) | 125 µM (≈ 40 µg/mL) | 32 µM (≈ 10.2 µg/mL) | 62 µM (≈ 19.9 µg/mL) | 32 µM (≈ 10.2 µg/mL) | 250 µM (≈ 80.1 µg/mL) | 32 µM (≈ 10.2 µg/mL) | 62 µM (≈ 19.9 µg/mL) | 32 µM (≈ 10.2 µg/mL) | 32 µM (≈ 10.2 µg/mL) | – | – | –
Sc1nc2ccccc2o1 | 250 µM (≈ 37.8 µg/mL) | 500 µM (≈ 75.6 µg/mL) | 1000 µM (≈ 151 µg/mL) | 1000 µM (≈ 151 µg/mL) | 500 µM (≈ 75.6 µg/mL) | 500 µM (≈ 75.6 µg/mL) | 500 µM (≈ 75.6 µg/mL) | 1000 µM (≈ 151 µg/mL) | 250 µM (≈ 37.8 µg/mL) | 500 µM (≈ 75.6 µg/mL) | – | – | –
Brc1ccc(CSc2nc3ccccc3o2)cc1 | 32 µM (≈ 10.2 µg/mL) | > 62 µM | 62 µM (≈ 19.9 µg/mL) | 125 µM (≈ 40 µg/mL) | 62 µM (≈ 19.9 µg/mL) | > 125 µM | 32 µM (≈ 10.2 µg/mL) | > 62 µM | 32 µM (≈ 10.2 µg/mL) | 62 µM (≈ 19.9 µg/mL) | – | – | –
NC(=S)c1cccc(CSc2nc3ccccc3o2)c1 | 62 µM (≈ 18.6 µg/mL) | 8 µM (≈ 2.4 µg/mL) | 32 µM (≈ 9.61 µg/mL) | 32 µM (≈ 9.61 µg/mL) | 32 µM (≈ 9.61 µg/mL) | 16 µM (≈ 4.81 µg/mL) | 8 µM (≈ 2.4 µg/mL) | 32 µM (≈ 9.61 µg/mL) | 8 µM (≈ 2.4 µg/mL) | 62 µM (≈ 18.6 µg/mL) | 5.5 µg/mL (≈ 18.3 µM) | 21.6 µg/mL (≈ 71.9 µM) | 17.3 µg/mL (≈ 57.6 µM)
Fc1cccc(Cl)c1CSc1nc2ccccc2o1 | 62 µM (≈ 18.2 µg/mL) | 62 µM (≈ 18.2 µg/mL) | 32 µM (≈ 9.4 µg/mL) | 62 µM (≈ 18.2 µg/mL) | 32 µM (≈ 9.4 µg/mL) | 125 µM (≈ 36.7 µg/mL) | 32 µM (≈ 9.4 µg/mL) | 62 µM (≈ 18.2 µg/mL) | 32 µM (≈ 9.4 µg/mL) | 62 µM (≈ 18.2 µg/mL) | – | – | –
COc1ccc(CSc2nc3ccccc3o2)cc1 | 32 µM (≈ 8.68 µg/mL) | 62 µM (≈ 16.8 µg/mL) | 32 µM (≈ 8.68 µg/mL) | 62 µM (≈ 16.8 µg/mL) | 32 µM (≈ 8.68 µg/mL) | 125 µM (≈ 33.9 µg/mL) | 32 µM (≈ 8.68 µg/mL) | 62 µM (≈ 16.8 µg/mL) | 32 µM (≈ 8.68 µg/mL) | 62 µM (≈ 16.8 µg/mL) | – | – | –
Cc1ccc(CSc2nc3ccccc3o2)cc1 | 32 µM (≈ 8.17 µg/mL) | > 500 µM | 62 µM (≈ 15.8 µg/mL) | 125 µM (≈ 31.9 µg/mL) | 62 µM (≈ 15.8 µg/mL) | > 500 µM | 62 µM (≈ 15.8 µg/mL) | 125 µM (≈ 31.9 µg/mL) | 62 µM (≈ 15.8 µg/mL) | 62 µM (≈ 15.8 µg/mL) | – | – | –
NC(=S)c1ccc(CSc2nc3ccccc3o2)cc1 | 32 µM (≈ 9.61 µg/mL) | 8 µM (≈ 2.4 µg/mL) | 16 µM (≈ 4.81 µg/mL) | 16 µM (≈ 4.81 µg/mL) | 16 µM (≈ 4.81 µg/mL) | 16 µM (≈ 4.81 µg/mL) | 8 µM (≈ 2.4 µg/mL) | 16 µM (≈ 4.81 µg/mL) | 8 µM (≈ 2.4 µg/mL) | 32 µM (≈ 9.61 µg/mL) | 9.4 µg/mL (≈ 31.3 µM) | 23.6 µg/mL (≈ 78.6 µM) | 23.8 µg/mL (≈ 79.2 µM)
N#Cc1ccc(CSc2nc3ccccc3o2)cc1 | 62 µM (≈ 16.5 µg/mL) | > 62 µM | 32 µM (≈ 8.52 µg/mL) | > 32 µM | 32 µM (≈ 8.52 µg/mL) | > 62 µM | 32 µM (≈ 8.52 µg/mL) | > 32 µM | 16 µM (≈ 4.26 µg/mL) | 62 µM (≈ 16.5 µg/mL) | – | – | –
FC(F)(F)c1cc(CSc2nc3ccccc3o2)cc(C(F)(F)F)c1 | > 125 µM | 62 µM (≈ 23.4 µg/mL) | 62 µM (≈ 23.4 µg/mL) | 62 µM (≈ 23.4 µg/mL) | 32 µM (≈ 12.1 µg/mL) | 125 µM (≈ 47.2 µg/mL) | 62 µM (≈ 23.4 µg/mL) | 125 µM (≈ 47.2 µg/mL) | 32 µM (≈ 12.1 µg/mL) | > 125 µM | – | – | –
Clc1ccccc1CSc1nc2ccccc2o1 | 125 µM (≈ 34.5 µg/mL) | > 250 µM | 32 µM (≈ 8.82 µg/mL) | 125 µM (≈ 34.5 µg/mL) | 62 µM (≈ 17.1 µg/mL) | > 250 µM | 32 µM (≈ 8.82 µg/mL) | 62 µM (≈ 17.1 µg/mL) | 62 µM (≈ 17.1 µg/mL) | 125 µM (≈ 34.5 µg/mL) | – | – | –
COc1cccc(CSc2nc3ccccc3o2)c1 | 32 µM (≈ 8.68 µg/mL) | 125 µM (≈ 33.9 µg/mL) | 32 µM (≈ 8.68 µg/mL) | 62 µM (≈ 16.8 µg/mL) | 32 µM (≈ 8.68 µg/mL) | 250 µM (≈ 67.8 µg/mL) | 32 µM (≈ 8.68 µg/mL) | 62 µM (≈ 16.8 µg/mL) | 32 µM (≈ 8.68 µg/mL) | 32 µM (≈ 8.68 µg/mL) | – | – | –
FC(F)(F)c1ccc(CSc2nc3ccccc3o2)cc1 | 62 µM (≈ 19.2 µg/mL) | 125 µM (≈ 38.7 µg/mL) | 62 µM (≈ 19.2 µg/mL) | 62 µM (≈ 19.2 µg/mL) | 32 µM (≈ 9.9 µg/mL) | 125 µM (≈ 38.7 µg/mL) | 32 µM (≈ 9.9 µg/mL) | 125 µM (≈ 38.7 µg/mL) | 16 µM (≈ 4.95 µg/mL) | 62 µM (≈ 19.2 µg/mL) | – | – | –
O=[N+]([O-])c1ccc(CSc2nc3ccccc3o2)cc1 | > 32 µM | > 62 µM | 32 µM (≈ 9.16 µg/mL) | > 32 µM | 32 µM (≈ 9.16 µg/mL) | > 125 µM | 32 µM (≈ 9.16 µg/mL) | > 62 µM | 32 µM (≈ 9.16 µg/mL) | > 62 µM | – | – | –
